MrgX1 antag: blocks BAM8-22 activation of human MrgX1 receptor | B-score at 10 µM | 310,000 tested, 1.3% active | AID 588676 | MRGX1-HEK293 calcium flux, Fluo-4, BAM8-22 antagonism; hits give low values | Q96LB2;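 active = calcium-response B-score plate-corrected more than 3 library SD below zero, starting fluorescence within 5 deviations, no agonist response on first addition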;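 note: peak minus trough fluorescence over baseline after final BAM8-22 challenge near maximal dose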
Target sequence (Q96LB2 whole entry, looked up): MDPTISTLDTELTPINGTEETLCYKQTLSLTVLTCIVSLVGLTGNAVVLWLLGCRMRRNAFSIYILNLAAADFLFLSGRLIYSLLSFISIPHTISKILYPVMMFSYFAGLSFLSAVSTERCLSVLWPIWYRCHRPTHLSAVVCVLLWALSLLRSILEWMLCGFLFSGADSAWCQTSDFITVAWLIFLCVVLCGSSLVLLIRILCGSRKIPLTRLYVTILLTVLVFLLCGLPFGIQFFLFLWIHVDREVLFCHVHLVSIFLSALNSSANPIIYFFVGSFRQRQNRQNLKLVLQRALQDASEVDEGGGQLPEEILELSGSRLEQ
MrgX1 agonist: agonists of human MrgX1 receptor; MrgX1-HEK293 cells, Fluo-4 calcium fluorescence, agonist mode; hits give high values; B-score at 10 µM; 310,000 tested, 0.44% active; Q96LB2; AID 588627;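 active = calcium response B-score plate-corrected fluorescence ratio at least 3 library SD, with starting fluorescence B-score inside 5 SD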
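Material – MrgX1-expressing HEK293 cells · Input – 15,000 cells seeded per well · Dosing – compound as first of three additions · Times – overnight seeding, then 1 h dark dye loading · Measured by – kinetic Fluo-4 NW fluorescence of intracellular calcium · Read-out – B-scored fluorescence response ratio · Benchmarks – positive and negative control wells on each plate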
RGS4 act: potentiators or activators of RGS4. 310,000 tested, 0.92% active. B-score at 10 µM. HEK293 M3R/inducible RGS4, carbachol calcium flux Fluo4; hits give low values;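 active = B-score of the integrated calcium signal more than 4 SD below the library mean, with starting fluorescence not abnormally high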;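 note: negative B-score means reduced calcium response which marks RGS4 activation or potentiation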
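Detection: kinetic calcium fluorescence imaging with Fluo4-AM dye, 2 µM / Material: HEK293 cells with stable M3R and inducible RGS4 / Schedule: recording 10 s baseline at 1 Hz, 100 s post-agonist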
RGS4 block: human RGS4 inhibition. 310,000 tested, 0.45% active. HEK293 M3R/RGS4 inducible, Fluo-4 calcium flux; hits give high values; triggered by carbachol at its EC20. B-score at 10 µM. P49798;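 active = B-score, a plate-corrected calcium signal, over three deviations above library mean, with baseline fluorescence within five deviations of library mean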;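 note: RGS4 expression induced by doxycycline in cells with stable M3 receptor; B-score is computed from the integrated fluorescence ratio over baseline after carbachol; higher B-score means a larger calcium signal and so more RGS4 inhibition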
Target sequence (P49798 whole entry, looked up): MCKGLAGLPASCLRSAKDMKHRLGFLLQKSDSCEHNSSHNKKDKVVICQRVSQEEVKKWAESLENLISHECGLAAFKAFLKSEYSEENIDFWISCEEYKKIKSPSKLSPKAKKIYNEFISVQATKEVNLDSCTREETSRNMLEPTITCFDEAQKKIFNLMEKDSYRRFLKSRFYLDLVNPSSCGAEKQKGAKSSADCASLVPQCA
MrgX1 allo act: human MrgX1 positive allosteric modulation, primary screen | B-score at 10 µM | 310,000 tested, 0.63% active | MrgX1-HEK293, Fluo-4 calcium flux, FDSS; hits give high values | AID 588675;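 active = plate-corrected calcium response at least 3 library SD above typical, normal starting fluorescence, not activating the receptor alone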;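 note: compound read alongside a low EC10 to EC30 dose of BAM8-22 agonist; peak minus trough fluorescence over baseline measured at the second addition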
RGS4 inh valid: validation of RGS4 inhibitors; shares compounds with RGS4 block; HEK293 M3R/RGS4, carbachol calcium Fluo-4 fluorescence; carbachol added at its EC20; 0 = buffer wells, 100 = carbachol control; calcium response, % at 10 µM; 1,700 tested, 65% active; AID 492999;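 active = duplicate-averaged calcium response above the buffer-only control mean plus 5 SD of those controls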;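 note: integrated fluorescence ratio F max minus min over baseline F0; higher response in RGS4-induced cells means RGS4 inhibition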
M3R Ca ctr: counter-screen for RGS4 inhibitors: effect in non-induced cells; shares compounds with RGS4 block; HEK293 M3R non-induced, carbachol calcium Fluo-4; submaximal (EC20) carbachol stimulus; buffer wells 0%, carbachol control wells 100%; activity (percent), % at 10 µM; 1,900 tested, 20% active; AID 493000; call rule not given here;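 note: RGS4 induction absent so cells express M3R without RGS4; higher means more calcium signal and flags a non-specific hit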
M3R basal Ca ctr: signal in non-induced cells without carbachol, RGS4 inhibitor counter-screen; shares compounds with RGS4 block; HEK293 M3R/RGS4 non-induced, Fluo-4 calcium, no carbachol; normalised: buffer wells 0%, carbachol wells 100%; 1,900 tested, 22% active; calcium response (agonist-mode artifact), % at 10 µM;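 active = duplicate-averaged calcium rise in uninduced cells above buffer wells' mean plus 5 SD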
Each line names hits and unclear results; the compound was inactive in the other large screens (follow-up assays come after a bar, where shown). Hits are enriched below; roughly 3.5% of the tested compounds scored in any of these assays.

C[C@@H](NC(=O)/C(C#N)=C/c1ccc(O)c(O)c1)c1ccccc1	none (no result: RGS4 act, RGS4 block)
CCCC(=O)OCCNc1cc(Sc2nccn2C)c2nonc2c1[N+](=O)[O-]	RGS4 block 13 | RGS4 inh valid 59% | M3R Ca ctr inactive | M3R basal Ca ctr inactive
CC1=NN(Cc2ccccc2)C(=O)C1C(c1ccncc1)C(C#N)C#N (configuration not stated)	RGS4 block 4.82 | RGS4 inh valid 7.5% | M3R Ca ctr inactive | M3R basal Ca ctr inactive
CC(=O)Oc1ccc(OC(C)=O)c2c1CC(C)=C(C)C2	none
CC(C)Sc1cc(N2CCCC2)nc(-c2ccccc2Cl)n1	none
O=C(Nc1ccccc1)Nc1ccccc1-n1ccnc1	none
COC(=O)[C@H](Cc1ccccc1)NC(=O)c1ccc2ccccc2n1	none
Cc1ccc(CN(Cc2cc3cc4c(cc3[nH]c2=O)OCCO4)Cc2nnnn2Cc2ccco2)cc1	RGS4 block 12 | RGS4 inh valid inactive | M3R Ca ctr inactive | M3R basal Ca ctr 16%
COc1ccc(C(=O)CSc2nnc(CNC(=O)c3ccc(S(=O)(=O)N(C)C)cc3)o2)cc1	none
Cc1cc(O)c2c(c1)C(=O)c1cc(O)cc(O)c1C2=O	none
NNc1nc(Nc2ccccc2)nc(Nc2ccccc2)n1	none
Cc1ccc(N(Cc2cc3ccc(C)cc3[nH]c2=O)C(=O)c2ccco2)c(C)c1	none | RGS4 inh valid inactive | M3R Ca ctr inactive | M3R basal Ca ctr inactive
FC(F)Sc1ccc(NC(=S)NC(c2ccccc2)c2ccccc2)cc1	none
CC(=O)/C(N=Nc1cccc(C(F)(F)F)c1)=C(\C)O	none
O=C(CN(C(=O)CNS(=O)(=O)c1ccc(F)cc1)c1ccccc1F)NCc1ccco1	RGS4 block 4.9 | RGS4 inh valid inactive | M3R Ca ctr inactive | M3R basal Ca ctr inactive
CN1C(=O)/C(=C/c2cccc([N+](=O)[O-])c2)C(=O)N1c1ccccc1	RGS4 block 36 | RGS4 inh valid 44% | M3R Ca ctr 37% | M3R basal Ca ctr inactive
O=C(CC(C(=O)O)c1cccc(Cl)c1Cl)c1ccccc1 (configuration not stated)	none
CCOC(=O)/C(C#N)=C/c1cccc([N+](=O)[O-])c1	none
CCCC(C(=O)NC(C)(C)C)N(CCN1CCOCC1)C(=O)CNS(=O)(=O)c1ccccc1 (configuration not stated)	none
COc1ccc(OCCOC(=O)c2cc(S(=O)(=O)N3CCOCC3)c(Cl)cc2Cl)cc1	none
O=C(Oc1ccc(Cl)c2cccnc12)c1cccc([N+](=O)[O-])c1	RGS4 block 4.7 | RGS4 inh valid 25% | M3R Ca ctr inactive | M3R basal Ca ctr inactive
CS(=O)(=O)c1ccc2nc(NC(=O)C3=NN(c4ccccc4)C(=O)CC3)sc2c1	none
CC(NC(=O)/C(C#N)=C/c1ccc([N+](=O)[O-])o1)c1ccccc1 (configuration not stated)	RGS4 block 6.2 | RGS4 inh valid 16% | M3R Ca ctr inactive | M3R basal Ca ctr 8.5%
CC(C)CC(=O)Nc1c2c(nn1-c1cccc(Cl)c1)CS(=O)(=O)C2	none
COc1ccc(OC)c(S(=O)(=O)N2CCCC(C(=O)N3CCCC3)C2)c1 (configuration not stated)	none | RGS4 inh valid inactive | M3R Ca ctr inactive | M3R basal Ca ctr inactive
Cc1[nH]n(-c2ccc(Cl)cc2)c(=O)c1C=Nc1ccc(S(=O)(=O)N2CCOCC2)cc1	RGS4 block 6.3 | RGS4 inh valid 32% | M3R Ca ctr 55% | M3R basal Ca ctr inactive
O=C/C(=C\Nc1ccc(C(=O)N2CCOCC2)cc1)c1nc2ccccc2o1	none
CC(C(=O)NCC1(c2ccccc2)CCCC1)N1CCOCC1 (configuration not stated)	none
